# Source: PubChem
# PKD1 inh: PKD1 (human) kinase inhibition | Q15139 | PKD1 kinase fluorescence polarization assay | inhibition, % (concentration not given with the values) | actives 0.056% (n = 200,000); in the data active means inhibition above about 50%
# Target sequence (Q15139 whole entry, looked up): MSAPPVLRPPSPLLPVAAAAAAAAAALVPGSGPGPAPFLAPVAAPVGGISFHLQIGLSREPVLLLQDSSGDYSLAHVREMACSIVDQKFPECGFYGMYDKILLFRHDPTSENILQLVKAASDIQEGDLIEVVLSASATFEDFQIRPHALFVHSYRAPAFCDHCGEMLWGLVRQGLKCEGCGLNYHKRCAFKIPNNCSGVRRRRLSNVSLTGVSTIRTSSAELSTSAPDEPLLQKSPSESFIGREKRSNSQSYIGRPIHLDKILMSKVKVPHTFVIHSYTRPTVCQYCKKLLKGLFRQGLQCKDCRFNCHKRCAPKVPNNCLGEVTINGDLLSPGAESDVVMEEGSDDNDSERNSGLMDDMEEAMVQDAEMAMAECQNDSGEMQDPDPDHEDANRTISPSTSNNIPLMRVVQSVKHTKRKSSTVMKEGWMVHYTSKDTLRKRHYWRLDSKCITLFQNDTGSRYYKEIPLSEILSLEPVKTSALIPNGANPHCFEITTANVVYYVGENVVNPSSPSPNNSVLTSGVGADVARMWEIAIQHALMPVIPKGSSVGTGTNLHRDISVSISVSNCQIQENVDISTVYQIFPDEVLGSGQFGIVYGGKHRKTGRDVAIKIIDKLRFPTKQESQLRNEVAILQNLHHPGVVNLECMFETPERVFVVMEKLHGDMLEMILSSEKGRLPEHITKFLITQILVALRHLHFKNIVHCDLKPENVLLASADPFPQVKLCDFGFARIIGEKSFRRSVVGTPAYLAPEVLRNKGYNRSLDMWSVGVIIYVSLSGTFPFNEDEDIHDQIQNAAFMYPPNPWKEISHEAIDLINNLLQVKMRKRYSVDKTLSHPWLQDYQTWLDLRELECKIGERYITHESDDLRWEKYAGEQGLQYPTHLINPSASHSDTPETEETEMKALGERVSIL
# TNAP act hiacc: activators of human TNAP at high phosphate acceptor concentration; purified TNAP, CDP-star luminescence, 1 M DEA, 30 min; hits give high values; 0 = EDTA background, 1 = DMSO-only activity; activation factor at 20 µM; P05186; 200,000 tested, under 10 active;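 active means activation factor at least 2 at 20 µM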
#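 Measured by: Luminescent substrate turnover signal | Test system: Human TNAP | Input: TNAP 1/800 final | Dosing: 20 µM single point | Schedule: 30 min, room temperature | Controls: EDTA wells as negative control, DMSO wells as positive control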
# ABCB1 block: human ABCB1 inhibition, ABCG2 as counter-screen; P08183; CCRF-Adr cells, JC-1 efflux, flow cytometry; inhibition, % at 6.6 µM; actives 0.067% (n = 190,000); AID 1326; in the data active means inhibition above about 40%;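 further: higher value means more JC-1 retained so stronger ABCB1 efflux block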
# ABCG2 inh: blocks JC-1 efflux by human ABCG2 transporter | IgMXP3 cells, flow cytometry | inhibition, % at 6.6 µM | actives 0.1% (n = 190,000) | AID 1325;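 active means inhibition above 80%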
#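 test system = two drug-resistant human cell lines, ABCG2 and ABCB1 | amount = 3 million cells/mL final, two lines in 1:1 ratio | reagent = JC-1 transporter substrate | doses = one concentration, 6.6 µM final | incubation = 10 min at 25 °C | signal = flow cytometric JC-1 green MFI at 530 nm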
# TNAP inh noacc: inhibitors of human TNAP without phosphate acceptor; purified TNAP, CDP-star luminescence, 30 min; inhibition, % at 20 µM; AID 1012; P05186; actives 0.26% (n = 200,000);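 active means tissue-nonspecific alkaline phosphatase inhibition above about 50% at 20 µM in the single-dose screen, limit read from the data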
# TNAP inh hiacc: inhibitors of human TNAP at high phosphate acceptor concentration | AID 1135 | inhibition, % at 20 µM | purified TNAP, CDP-star luminescence, 1 M DEA | actives 0.03% (n = 200,000);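 active means over 50% inhibition of tissue-nonspecific alkaline phosphatase at 20 µM in the single-dose screen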
# Hits are given with their value; . = inactive; / = no result shown; + = active, no number. Rows were chosen to be rich in hits. Some 0.48% of all compounds tested hit in one or more screens of this group.
SMILES,PKD1 inh,TNAP act hiacc,ABCB1 block,ABCG2 inh,TNAP inh noacc,TNAP inh hiacc
COC(=O)c1ccc(S(=O)(=O)N2CCCCCC2)cc1,.,.,.,.,.,.
COc1ccccc1-c1nc2s/c(=C\c3cccs3)c(=O)n2n1,.,.,.,.,.,.
O=C(/C=C/c1ccc(O)c(O)c1)c1ccc(S(=O)(=O)N2CCCCCC2)cc1,.,.,.,.,57,.
CN(C)c1ccc(/C=C(/C(=O)c2ccc(Cl)cc2Cl)n2cncn2)cc1,.,.,.,.,.,55
O=S1(=O)N=C(Nc2nncs2)c2ccccc21,.,.,.,.,61,.
COc1ccc(-c2[nH]ncc2CN(C)C(C)c2ccncn2)c(F)c1 (configuration not stated),.,.,.,.,63,.
C/C(N)=C(/C#N)C(=O)COC(=O)[C@@H](NC(=O)c1ccccc1Cl)C(C)C,.,.,.,.,.,.
O=[N+]([O-])c1ccc(/C=C/C2=NN(c3ccccc3)C(c3ccco3)C2)cc1 (configuration not stated),.,.,+,+,.,.
O=C(CN1CCCCC1)N1N=C(c2cccs2)CC1c1cccs1 (configuration not stated),.,.,.,.,.,.
CCOC(=O)Cc1cc(=O)n2[nH]c(-c3ccc(Cl)cc3)cc2n1,.,.,.,.,.,.
CCN(CC)c1ccc(N=Nc2nn(C)c(C)c2[N+](=O)[O-])cc1,.,.,.,.,.,56
COc1cccc(/C=N/NC(=O)c2cc(-c3cccn3C)n[nH]2)c1,.,.,.,.,94,.
O=C(CSc1n[nH]c(-c2cc(Cl)ccc2Cl)n1)NCCN1C(=O)CSC1=O,.,.,.,.,.,.
CCN(Cc1ccncc1)Cc1cn[nH]c1-c1ccc(OC)cc1F,.,.,.,.,55,.
CN=c1scc(-c2ccc(F)cc2)n1/N=C/c1ccc(O)c(O)c1,.,.,.,.,70,.
Clc1ccc(-c2n[nH]c3c2CCCC3)cc1,.,.,.,.,53,.
O=C(O)CCN1C(=O)CC(N2C(=O)/C(=C/c3ccc(Cl)cc3)SC2=S)C1=O (configuration not stated),.,.,.,.,64,.
CC1CN(CC(O)COCc2ccc3c(c2)OCO3)CC(C)O1 (configuration not stated),.,.,.,.,.,.
COc1ccccc1N1CCN(C(=O)CSc2nc(-c3ccccc3)cc(=O)[nH]2)CC1,.,.,.,.,.,.
CCOC(=O)c1sc(NC(=O)CSc2nncn2C)nc1C,.,.,.,.,.,.
CC(=O)Nc1ccc(OS(=O)(=O)c2c(C)cc(C)cc2C)cc1,.,.,.,.,.,.
COc1cc(/C=C/C(=O)c2ccc(C)c([N+](=O)[O-])c2)cc(OC)c1O,.,.,.,.,.,59
Cc1ccc(-c2nnc(Nc3ccc4c(c3)OCO4)c3ccccc23)cc1S(N)(=O)=O,.,.,.,.,79,.
O=C(O)c1ccccc1C(=O)N1N=C2/C(=C/c3cccc([N+](=O)[O-])c3)CCCC2C1c1cccc([N+](=O)[O-])c1 (configuration not stated),.,.,.,.,79,.
CCn1cc(CNCc2cn(C)nc2-c2ccc(C3CCCCC3)cc2)cn1,.,.,.,.,.,.
SMILES,PKD1 inh,TNAP act hiacc,ABCB1 block,ABCG2 inh,TNAP inh noacc,TNAP inh hiacc
Cc1ccc(NC(=O)C2CCN(S(=O)(=O)c3c(C)n[nH]c3C)CC2)nc1,.,.,.,.,55,.
C=CCN1C(=O)C(CC(=O)Nc2ccc(OCCC)cc2)N(CCCN2CCN(Cc3ccccc3)CC2)C1=S (configuration not stated),.,.,.,.,.,.
Cn1cccc1C(=O)NC(=O)COC(=O)c1cc(S(=O)(=O)N2CCCCC2)ccc1Cl,91,.,.,.,.,.
COc1ccccc1CCc1nnc(CCC(=O)NC(C)Cc2cccs2)o1 (configuration not stated),.,.,.,.,.,.
CC(=O)N/C(=C/c1ccc2c(c1)OCO2)C(=O)NCc1ccccc1,.,.,.,.,67,.
Nc1ncnc2nc(SCC(=O)N3CCN(c4ccccc4)CC3)[nH]c12,.,.,.,.,62,.
COc1cc(/C=N/NC(=O)c2cc(-c3cccn3C)n[nH]2)cc(OC)c1OC,.,.,.,.,91,.
Oc1ccc(C2=Nn3c(nnc3-c3ccco3)SC2)cc1O,.,.,.,.,91,.
Cc1n[nH]c(C)c1S(=O)(=O)N1CCN(C(=O)c2ccco2)CC1,.,.,.,.,60,.
Nc1nc(SCC(=O)Nc2ccc(S(N)(=O)=O)cc2)n[nH]1,.,.,.,.,64,.
CC(C)Cc1nc(SCC(=O)Nc2ccc(S(N)(=O)=O)cc2)n[nH]1,.,.,.,.,.,.
Cc1ccc(NC(=O)C2CCN(S(=O)(=O)c3cnc[nH]3)CC2)nc1,.,.,.,.,.,.
COc1ccc(-c2nc(SCc3ccccc3)n(S(C)(=O)=O)n2)cc1,.,.,.,.,62,.
COc1ccc(/C=C/C(=O)c2ccc(C)c([N+](=O)[O-])c2)cc1O,.,.,.,.,.,.
COc1ccccc1N1CCN(C(=O)CSc2nc3ncnc(N)c3[nH]2)CC1,.,.,.,.,60,.
S=C(Nc1cccc(Cl)c1Cl)N1CCC2(CC1)OCCO2,.,.,.,.,.,.
O=c1cc(-c2ccc(O)c(O)c2)oc2c(C3O[C@H](CO)[C@@H](O)[C@H](O)[C@H]3O)c(O)cc(O)c12 (some centres not stated),.,.,.,.,53,.
COc1cccc(/C=N/NC(=O)c2cc(-c3cccn3C)n[nH]2)c1O,.,.,.,.,.,.
O=C(N/N=C/c1ccco1)c1cc(-c2cccc3ccccc23)n[nH]1,.,.,.,.,.,.
CCOCC(=O)Nc1cc([N+](=O)[O-])ccc1C,.,.,.,.,.,.
CC(C)CNC(=O)NC(=O)COC(=O)Cn1cnc2ccccc2c1=O,.,.,.,.,.,.
COc1ccc(-n2nnnc2SCC(=O)c2ccc(O)c(O)c2)cc1,.,.,.,.,76,.
COc1ccc(CCC(=O)N2CCCSC2=Nc2ccc(C(C)=O)cc2)cc1,.,.,.,.,.,.
O=C(CCN1C(=O)S/C(=C/c2ccc(Cl)cc2)C1=O)N1CCOCC1,.,.,.,.,.,.
Cc1cc(C(=O)N/N=C/c2ccco2)n[nH]1,.,.,.,.,.,.
CCN(CC)c1ccc(/C=C2\C(=O)c3ccc(C(=O)O)cc3C2=O)cc1,.,.,88,135,57,.
O=C(CSc1n[nH]c(-c2ccccc2Br)n1)NC(=O)NCc1ccco1,.,.,.,.,82,.
CC(C)NC[C@@H](O)c1ccc(O)c(O)c1,.,.,.,.,71,.
N#C/C(=C\c1ccc(N2CCCCC2)o1)C(N)=O,.,.,.,.,.,.
